# Results collected from several papers.
# Protocols differ between the studies behind these lines.
Structure (SMILES),tested on,test,test system,setting,quantity,value
Oc1ccc(C2NCCc3cc(O)c(O)cc32)cc1O (stereo not drawn),,ABTS scavenging,,"10 min, dark",IC50,4.93 µM
O=C1O[C@H]([C@@H](O)CO)C(O)=C1O,,"ABTS scavenging, absorbance",,dark,IC50,5.42 µg/mL
CCCCC[C@H](O)/C=C/[C@@H]1[C@@H](C/C=C\CCCC(=O)O)[C@@H](O)C[C@H]1O,Leishmania donovani,"parasite growth, resazurin",,"72 h, promastigote",IC50,> 100 µM
CCCCCCCCCC1NCCc2cc(O)c(O)cc21 (stereo not drawn),,ABTS scavenging,,"10 min, dark",IC50,57.3 µM
CCCCCCCCCCCCCCCCCCOc1cccc(CC(=O)OCC[N+](C)(C)C)c1,NCI-H522,"cell growth or viability, SRB",,10 µM,inhibition,13.3%
c1ccc(-c2ccc3c(c2)NC(C2Nc4cc(-c5ccccc5)ccc4O2)O3)cc1 (stereo not drawn),Leishmania donovani,"parasite growth, resazurin",,"72 h, promastigote",IC50,9.21 µM
CCCCCCCCCCC1NCCc2cc(O)c(O)cc21 (stereo not drawn),,ABTS scavenging,,"10 min, dark",IC50,69.9 µM
CCOc1ccc(Nc2c3c(nc4ccccc24)CCC3)cc1,Leishmania donovani,parasite growth,THP-1,"intracellular, amastigote",IC50,0.592 µM
COc1cccc(C2NCCc3cc(O)c(O)cc32)c1O (stereo not drawn),,ABTS scavenging,,"10 min, dark",IC50,8.51 µM
CCCCCCCCCCCCCCCCOP(=O)([O-])OCC[N+](C)(C)C,Leishmania donovani,parasite growth,THP-1,"40 µM, intracellular, amastigote",inhibition,100%
CCCCCCCCCCCCCCCCCCOc1cccc(CC(=O)OCCC[N+](C)(C)C)c1,NCI-H522,"cell growth or viability, SRB",,10 µM,inhibition,21.8%
C[C@@H]1[C@H](O)[C@@H](C)/C=C/C=C/C=C/C=C/C=C/C=C/C=C/[C@H](O[C@@H]2O[C@H](C)[C@@H](O)[C@H](N)[C@@H]2O)C[C@@H]2O[C@](O)(C[C@@H](O)C[C@@H](O)[C@H](O)CC[C@@H](O)C[C@@H](O)CC(=O)O[C@H]1C)C[C@H](O)[C@H]2C(=O)O,Leishmania donovani,"parasite growth, imaging",THP-1,"20 nM, intracellular, amastigote",inhibition,7%
COc1cc(C2NCCc3cc(O)c(O)cc32)ccc1O (stereo not drawn),,ABTS scavenging,,"10 min, dark",IC50,14 µM
c1ccc(Oc2ccc(Nc3c4c(nc5ccccc35)CCC4)cc2)cc1,Leishmania donovani,"parasite growth, resazurin",,promastigote,IC50,0.6 µM
COc1cc(/C=C/C(=O)CC(=O)/C=C/c2ccc(O)c(OC)c2)ccc1O,,ABTS scavenging,,20 min,IC50,165 µg/mL
